NOD2 RIPK2 PPI: inhibitors of human NOD2-RIPK2 interaction. O43353. inhibition, % at 4.98 µM. CHO BLA complementation NOD2-RIPK2, CCF4 ratio. 0.38% of 360,000 active; in the data active = inhibition above about 21%;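 also: 0% = vehicle only and 100% = reference blocker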
Target sequence (O43353 whole entry, looked up): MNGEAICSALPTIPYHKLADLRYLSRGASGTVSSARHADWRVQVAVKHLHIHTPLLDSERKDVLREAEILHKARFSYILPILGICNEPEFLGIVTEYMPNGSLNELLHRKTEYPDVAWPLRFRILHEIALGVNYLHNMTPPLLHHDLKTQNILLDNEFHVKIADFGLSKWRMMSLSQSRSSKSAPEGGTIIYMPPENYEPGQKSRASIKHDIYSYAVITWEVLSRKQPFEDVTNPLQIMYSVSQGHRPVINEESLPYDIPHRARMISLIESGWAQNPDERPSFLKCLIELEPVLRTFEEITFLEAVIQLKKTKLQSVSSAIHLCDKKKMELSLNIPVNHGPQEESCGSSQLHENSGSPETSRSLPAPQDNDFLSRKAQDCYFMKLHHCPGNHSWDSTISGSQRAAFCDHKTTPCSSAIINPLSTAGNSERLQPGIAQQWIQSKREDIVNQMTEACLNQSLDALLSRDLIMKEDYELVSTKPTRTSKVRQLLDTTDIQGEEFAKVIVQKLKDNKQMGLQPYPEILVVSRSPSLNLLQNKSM
UPR XBP1 act: adaptive UPR (XBP1) activation; CHO-XBP1 luciferase reporter, IRE1-XBP1 UPR activation, luminescence; percent of tunicamycin response, DMSO as zero; activation, % at 20 µM; 0.33% of 330,000 active;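 active = versus positive control, 20 µM dose yields 30% or more activation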;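 also: 100% = tunicamycin at 10 µg/mL and 0% = DMSO only wells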
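Material: CHO cell line with stable XBP1 luciferase reporter; schedule: 16-18 h cell attachment at 37 °C, then 6 h compound exposure; signal: glow luminescence from Steady-Glo reagent; medium: serum-containing F12 medium, 10% FBS; benchmarks: tunicamycin 10 µg/mL and vehicle-only wells; read-out: percent activation relative to tunicamycin reference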
TLR9-MyD88 block: TLR9-MyD88 interaction inhibition; Q9NR96+Q99836; CHO BLA complementation TLR9-MyD88, CCF4 FRET ratio; inhibition, % at 4.98 µM; 0.21% of 340,000 active;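 active = inhibition above the mean over all tested compounds plus 3 SD, cut at about 21% in these data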;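 also: 0% = DMSO only wells and 100% = clavulanate BLA inhibitor control wells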
TLR4 MyD88 comp: inhibitors of human TLR4-MyD88 binding; O00206+Q99836; HeLa CL3-4 TLR4/MyD88 BLA complementation, FRET ratio; inhibition, % at 8.4 µM; 0.18% of 200,000 active; in the data active = inhibition above about 25%;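 also: 0% = vehicle and 100% = reference inhibitor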
CHOP inhibitor: inhibitors of CHOP induction in ER stress response; CHO-K1 CHOP-promoter luciferase, tunicamycin-induced, 15-18 h; inhibition, % at 10 µM; 3.8% of 220,000 active; AID 2732;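 active = compounds that reduced the stress-induced luciferase reporter signal by more than about 70% of percent inhibition, limit read from the data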;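 also: 0% = tunicamycin plus vehicle and 100% = wells without tunicamycin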
CHOP UPR activ: apoptotic UPR (CHOP) activation. activation, % at 10 µM. 0.34% of 330,000 active. CHO-CHOP luciferase reporter, luminescence; percent of tunicamycin response over DMSO baseline;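 active = at 10 µM dose, activation of 40% or more, normalized to positive control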;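 also: 100% = tunicamycin at 10 µg/mL and 0% = DMSO alone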
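Evaluation: % reporter activation, DMSO baseline versus tunicamycin full activation; System: CHO-CHOP luciferase reporter cell line; Input: 500 cells/well; Incubation: 6 h compound treatment, 37 °C; Measured by: Steady-Glo luciferase luminescence; Dosing: one dose, 10 µM in 0.5% DMSO; Buffer or medium: F12 medium, 10% FBS; Benchmarks: positive tunicamycin 10 µg/mL, negative DMSO alone.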
* hit, by the source's call. The entries come from a sample that favours hits as a whole.

Results for Cc1cc(C)n2c(=O)c3ccc(Cl)cc3nc2c1C#N ?
NOD2 RIPK2 PPI: -6; UPR XBP1 act: 1; TLR9-MyD88 block: 0; TLR4 MyD88 comp: 1; CHOP inhibitor: -16; CHOP UPR activ: 1

What do the screens show for `Fc1ccc(CSc2nc3ncc(Br)cc3[nH]2)cc1`?
NOD2 RIPK2 PPI: 0; UPR XBP1 act: 0; TLR9-MyD88 block: -1; TLR4 MyD88 comp: -1; CHOP inhibitor: 74*; CHOP UPR activ: -1

Results for COc1cccc(CN2C(=O)c3ccccc3S2(=O)=O)c1 ?
NOD2 RIPK2 PPI: -8; UPR XBP1 act: 2; TLR9-MyD88 block: 10; CHOP UPR activ: 1

How did O=c1c2nncn2c2cccnc2n1CCNc1ncc(C(F)(F)F)cc1Cl do in these assays?
NOD2 RIPK2 PPI: 10; UPR XBP1 act: -1; TLR9-MyD88 block: -1; CHOP inhibitor: 5; CHOP UPR activ: -1

How did CC(=O)N1CCC(C(=O)N2c3ccccc3N=C(c3ccc(C(F)(F)F)cc3)C2C(=O)NC(C)C)CC1 (stereo not drawn) do in these assays?
NOD2 RIPK2 PPI: 3

How did C=CCSc1nnc2n(CCc3ccccc3)c(=O)c3c4c(sc3n12)COC(C)(C)C4 do in these assays?
NOD2 RIPK2 PPI: -11; UPR XBP1 act: -3; TLR9-MyD88 block: -5; TLR4 MyD88 comp: 2; CHOP inhibitor: 71*; CHOP UPR activ: 1

How did O=S(Cc1ccc(Br)cc1)Cc1nnc(SCc2ccc(Cl)cc2)n1-c1ccccc1 (stereo not drawn) do in these assays?
NOD2 RIPK2 PPI: 6; UPR XBP1 act: 1; TLR9-MyD88 block: -1; TLR4 MyD88 comp: 1; CHOP inhibitor: 85*; CHOP UPR activ: 11

What do the screens show for `O=C(Nc1ccc(S(=O)(=O)N2CCOCC2)cc1)c1cccs1`?
NOD2 RIPK2 PPI: -4; UPR XBP1 act: -2; TLR9-MyD88 block: 0; TLR4 MyD88 comp: 12; CHOP inhibitor: 14; CHOP UPR activ: 2

Results for O=C(NC1CCCC1)c1nc(-c2c(F)cccc2F)oc1-c1ccccc1 ?
NOD2 RIPK2 PPI: -18

What do the screens show for `Cc1ccc(Oc2ncnc(N)c2[N+](=O)[O-])cc1`?
NOD2 RIPK2 PPI: 2; UPR XBP1 act: -1; TLR9-MyD88 block: 7; TLR4 MyD88 comp: 3; CHOP inhibitor: 15; CHOP UPR activ: 1

Results for CCOC(=O)/C=C/C(=O)Nc1ccccc1-c1ccccc1NC(=O)/C=C/C(=O)OCC ?
NOD2 RIPK2 PPI: -4; TLR9-MyD88 block: -7; TLR4 MyD88 comp: -4; CHOP inhibitor: 80*

Results for Cc1cccc(C)c1OCCn1nc(C(=O)O)c2ccccc2c1=O ?
NOD2 RIPK2 PPI: -6; UPR XBP1 act: 1; TLR9-MyD88 block: -7; TLR4 MyD88 comp: -6; CHOP inhibitor: 72*; CHOP UPR activ: -2

What do the screens show for `Cc1cc(C(=O)OCC(=O)Nc2nc(-c3ccccc3)cs2)c(C)o1`?
NOD2 RIPK2 PPI: -7; UPR XBP1 act: -1; TLR9-MyD88 block: 5; TLR4 MyD88 comp: -10; CHOP inhibitor: 94*; CHOP UPR activ: 0

What do the screens show for `COc1ccc(C(=O)/C=C/C(=O)N(Cc2ccccc2)C(C(=O)NC2CCCCC2)c2ccncc2)c(O)c1` (stereo not drawn)?
NOD2 RIPK2 PPI: 8; UPR XBP1 act: -2; TLR9-MyD88 block: -1; TLR4 MyD88 comp: -6; CHOP inhibitor: 9; CHOP UPR activ: 0

How did COc1ccc(-n2cnc(N)c2C(=O)c2cccc([N+](=O)[O-])c2)cc1 do in these assays?
NOD2 RIPK2 PPI: -12; UPR XBP1 act: 2; TLR9-MyD88 block: -5; TLR4 MyD88 comp: -10; CHOP inhibitor: 18; CHOP UPR activ: -2

How did O=C(NCCc1ccc(F)cc1)C1CCN(C(=O)Nc2ccccc2)CC1 do in these assays?
NOD2 RIPK2 PPI: -10; UPR XBP1 act: -3; TLR9-MyD88 block: 9; CHOP UPR activ: -3

How did Cc1cc(SCC(=O)OC/C(O)=C(\C#N)c2nc3ccccc3[nH]2)c(C)cc1Br do in these assays?
NOD2 RIPK2 PPI: -5; UPR XBP1 act: -1; TLR9-MyD88 block: 1; TLR4 MyD88 comp: 8; CHOP inhibitor: 71*; CHOP UPR activ: 0

Results for O=C(/C=C/c1ccccc1Cl)Nc1ccc2c(c1)C(=O)NC2=O ?
NOD2 RIPK2 PPI: -11; UPR XBP1 act: -1; TLR9-MyD88 block: -6; TLR4 MyD88 comp: -1; CHOP inhibitor: 94*; CHOP UPR activ: 1

From PubChem
